Data as given in ChEMBL document CHEMBL2150931, “Design, synthesis, and biological activity of a novel series of human sirtuin-2-selective inhibitors” (J Med Chem, 2012).

Legend:
[1] = biological target: T1, NAD-dependent protein deacetylase sirtuin-2 (Homo sapiens, UniProt Q8IXJ6); assay: Inhibition of human recombinant SIRT2 using Fluor de Lys-SIRT as substrate incubated for 60 mins prior to substrate addition measured after 60 mins by fluorimetric analysis
T1 sequence (Q8IXJ6 whole entry): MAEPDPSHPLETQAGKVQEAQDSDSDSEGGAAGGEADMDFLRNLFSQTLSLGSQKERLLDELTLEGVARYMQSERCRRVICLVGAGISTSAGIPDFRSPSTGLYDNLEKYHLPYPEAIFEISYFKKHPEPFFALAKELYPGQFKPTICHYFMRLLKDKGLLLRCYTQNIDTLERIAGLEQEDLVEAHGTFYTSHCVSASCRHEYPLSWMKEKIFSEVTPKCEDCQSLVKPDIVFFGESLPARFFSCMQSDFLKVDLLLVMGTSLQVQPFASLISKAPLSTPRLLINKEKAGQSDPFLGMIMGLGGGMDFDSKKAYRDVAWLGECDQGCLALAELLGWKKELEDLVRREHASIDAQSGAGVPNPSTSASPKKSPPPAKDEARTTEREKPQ
In short: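 Human recombinant SIRT2 preincubated with 1 mM NAD⁺ and serial compound dilutions for 60 min at 37 °C, then 25 μM Fluor de Lys-SIRT substrate added. Reaction stopped at 60 min with Developer II containing nicotinamide. Fluorescence read 45 min later at ex 360/em 460 nm. % inhibition taken against control wells. IC₅₀ obtained by regression of log[Inh] vs logit % inhibition; means of ≥3 experiments.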

Histone deacetylase 3 = Histone deacetylase 3 (Homo sapiens, UniProt O15379); assay: Inhibition of HDAC3
Histone deacetylase 7 = biological target: T2, Histone deacetylase 7 (Homo sapiens, UniProt Q8WUI4); assay: Inhibition of HDAC7
T2 sequence (Q8WUI4 whole entry): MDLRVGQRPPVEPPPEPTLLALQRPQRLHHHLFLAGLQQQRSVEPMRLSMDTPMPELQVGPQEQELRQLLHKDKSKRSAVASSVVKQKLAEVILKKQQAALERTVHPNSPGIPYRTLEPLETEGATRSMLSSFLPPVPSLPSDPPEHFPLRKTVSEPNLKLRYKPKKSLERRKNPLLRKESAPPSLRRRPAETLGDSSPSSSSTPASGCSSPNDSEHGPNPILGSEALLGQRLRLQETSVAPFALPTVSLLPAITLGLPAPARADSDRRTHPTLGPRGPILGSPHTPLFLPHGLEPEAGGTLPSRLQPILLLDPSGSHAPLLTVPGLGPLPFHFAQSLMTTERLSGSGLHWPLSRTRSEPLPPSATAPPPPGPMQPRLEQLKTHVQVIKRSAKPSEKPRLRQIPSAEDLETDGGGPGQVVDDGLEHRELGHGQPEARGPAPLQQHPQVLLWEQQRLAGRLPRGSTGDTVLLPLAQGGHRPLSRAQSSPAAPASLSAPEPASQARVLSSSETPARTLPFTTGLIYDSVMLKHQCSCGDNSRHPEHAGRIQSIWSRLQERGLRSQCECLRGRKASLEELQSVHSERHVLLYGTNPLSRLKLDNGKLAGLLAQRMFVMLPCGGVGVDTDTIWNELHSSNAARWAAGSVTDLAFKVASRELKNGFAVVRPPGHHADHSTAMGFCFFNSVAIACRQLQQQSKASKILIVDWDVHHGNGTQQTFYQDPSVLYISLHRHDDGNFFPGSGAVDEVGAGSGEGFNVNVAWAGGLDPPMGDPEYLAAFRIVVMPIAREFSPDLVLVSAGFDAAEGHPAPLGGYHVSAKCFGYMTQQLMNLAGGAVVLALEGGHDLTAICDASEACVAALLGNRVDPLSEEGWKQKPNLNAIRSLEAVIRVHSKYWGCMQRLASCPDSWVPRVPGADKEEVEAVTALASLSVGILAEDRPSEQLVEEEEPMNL

Histone deacetylase 8 = biological target: T3, Histone deacetylase 8 (Homo sapiens, UniProt Q9BY41); assay: Inhibition of HDAC8
T3 sequence (Q9BY41 whole entry): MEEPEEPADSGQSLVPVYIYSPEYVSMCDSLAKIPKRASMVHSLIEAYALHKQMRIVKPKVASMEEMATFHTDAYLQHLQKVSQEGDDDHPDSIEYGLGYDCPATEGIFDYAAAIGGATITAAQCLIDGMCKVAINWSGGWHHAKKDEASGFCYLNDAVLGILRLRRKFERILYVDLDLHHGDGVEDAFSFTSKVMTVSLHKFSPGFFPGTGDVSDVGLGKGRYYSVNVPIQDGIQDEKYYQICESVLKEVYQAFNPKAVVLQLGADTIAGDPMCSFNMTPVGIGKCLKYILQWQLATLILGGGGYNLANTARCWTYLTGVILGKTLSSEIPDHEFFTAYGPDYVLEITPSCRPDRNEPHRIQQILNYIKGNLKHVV

Cytochrome P450 3A4 = Cytochrome P450 3A4 (Homo sapiens, UniProt P08684); assay: Inhibition of CYP3A4; type: ADME
[2] = Metabolic stability in human liver microsomes assessed as compound remaining at 0.5 mg after 15 mins; type: ADME, Microsome; conditions: read-out: Stability

Histone deacetylase 3, sequence (O15379 whole entry): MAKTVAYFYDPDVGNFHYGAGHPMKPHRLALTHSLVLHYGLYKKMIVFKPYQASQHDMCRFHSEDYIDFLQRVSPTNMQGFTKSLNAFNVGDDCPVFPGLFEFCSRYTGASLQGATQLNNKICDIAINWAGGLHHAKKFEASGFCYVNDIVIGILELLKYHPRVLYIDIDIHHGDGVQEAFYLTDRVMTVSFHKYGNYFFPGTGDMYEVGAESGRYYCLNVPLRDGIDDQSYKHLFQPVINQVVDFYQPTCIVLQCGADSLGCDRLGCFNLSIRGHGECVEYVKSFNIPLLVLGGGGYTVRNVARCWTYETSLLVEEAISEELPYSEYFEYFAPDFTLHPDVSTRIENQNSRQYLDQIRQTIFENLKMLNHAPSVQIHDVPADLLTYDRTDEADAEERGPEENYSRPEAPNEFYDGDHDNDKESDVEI
Cytochrome P450 3A4, sequence (P08684 whole entry): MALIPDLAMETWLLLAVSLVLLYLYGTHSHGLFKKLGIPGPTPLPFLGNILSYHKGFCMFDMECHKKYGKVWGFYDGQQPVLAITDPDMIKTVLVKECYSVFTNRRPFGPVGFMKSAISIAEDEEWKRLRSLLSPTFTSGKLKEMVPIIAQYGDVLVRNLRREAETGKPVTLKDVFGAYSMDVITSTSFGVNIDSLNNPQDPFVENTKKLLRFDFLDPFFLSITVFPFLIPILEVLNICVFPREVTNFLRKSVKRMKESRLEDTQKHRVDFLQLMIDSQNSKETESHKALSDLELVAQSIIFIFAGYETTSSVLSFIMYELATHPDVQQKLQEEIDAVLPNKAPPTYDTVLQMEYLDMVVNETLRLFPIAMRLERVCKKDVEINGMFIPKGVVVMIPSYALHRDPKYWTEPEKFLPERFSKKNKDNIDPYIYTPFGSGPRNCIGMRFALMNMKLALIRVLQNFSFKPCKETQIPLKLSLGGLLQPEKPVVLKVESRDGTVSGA

NC(=O)c1ccccc1Nc1cccc(OCCc2ccccc2)c1
IC50 [1]: 1 µM | IC50 (Histone deacetylase 3): > 30 µM | IC50 (Histone deacetylase 7): > 30 µM | IC50 (Histone deacetylase 8): > 30 µM | IC50 (Cytochrome P450 3A4): > 10 µM | remaining at 0.25 h [2]: 64%
